{
  "source": "ChEMBL document CHEMBL4028906",
  "about": "“Allosteric Inhibitors of SHP2 with Therapeutic Potential for Cancer Treatment” (J Med Chem, 2017)",
  "key": {"[1]": {"tested_on": "SF-268", "assay": "Effect on YAP gene expression in human SF268 cells at 10 to 20 uM after 2 hrs by qRT-PCR analysis", "assay_type": "functional, cell-based", "how_it_was_run": "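SF268 cells exposed to DMSO, 10 μM or 20 μM inhibitor for 2 h. RNA extracted, reverse-transcribed, and CTGF, CYR61, ANKRD1 and YAP mRNA quantified by qPCR; mean±s.d., n=3.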"}, "[2]": {"tested_on": "BT-474", "assay": "Antiproliferative activity against human BT474 cells at 3 to 6 uM after 2 days by CellTiter-Glo assay", "assay_type": "functional, cell-based", "how_it_was_run": "(§1)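 3000 cells/well in 96-well plates, grown overnight, then inhibitor at indicated concentrations for 2 days (48 h). Viability by CellTiter-Glo; mean±s.d., n=3.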"}, "[3]": {"organism": "Homo sapiens", "assay": "Selectivity ratio of IC50 for MKP3 (unknown origin) expressed in Escherichia coli BL21(DE3) to IC50 for SHP2 E76A mutant (unknown origin) expressed in Escherichia coli BL21(DE3)", "how_it_was_run": "(§2)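 Ratio of IC50 values from one DIFMUP fluorescence assay (Ex/Em 358/455), room temperature, 0.1 M sodium acetate pH 5.0. His-tagged SHP2 E76A (1.5 nM) or counter-phosphatase purified from E. coli, preincubated 20 min with compound (eight 3-fold dilutions), then DIFMUP added for 20 min. DIFMUP was at Km for each counter-phosphatase. Duplicates; IC50 from at least three independent experiments.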"}, "[4]": {"target": "Dual specificity protein phosphatase 3 (Homo sapiens, UniProt P51452)", "sequence (P51452 whole entry)": "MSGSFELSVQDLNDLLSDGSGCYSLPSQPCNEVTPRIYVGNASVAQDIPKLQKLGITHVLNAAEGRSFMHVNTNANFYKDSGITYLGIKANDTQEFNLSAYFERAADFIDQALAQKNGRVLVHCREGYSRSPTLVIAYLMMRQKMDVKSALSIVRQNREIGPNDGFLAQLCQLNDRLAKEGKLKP", "assay": "Inhibition of VHR (unknown origin) expressed in Escherichia coli BL21(DE3) using DIFMUP as substrate preincubated for 20 mins followed by substrate addition measured after 20 mins by phosphatase assay", "how_it_was_run": "(§3)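 Phosphatases purified from E. coli and run as for SHP2 E76A: 20 min room-temperature preincubation with compound in 0.1 M sodium acetate pH 5.0, then DIFMUP at each enzyme's Km, 20 min, fluorescence 358/455 nm. Eight 3-fold dilutions in duplicate; IC50 from at least three independent experiments.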"}, "[5]": {"tested_on": "MV4-11", "assay": "Antiproliferative activity against human MV4-11 cells at 3 to 6 uM after 2 days by CellTiter-Glo assay", "assay_type": "functional, cell-based", "how_it_was_run": "as §1"}, "[6]": {"tested_on": "KYSE-520 cell line", "assay": "Antiproliferative activity against human KYSE520 cells at 3 to 6 uM after 2 days by CellTiter-Glo assay", "assay_type": "functional, cell-based", "how_it_was_run": "as §1"}, "[7]": {"target": "M-phase inducer phosphatase 1 (Homo sapiens, UniProt P30304)", "sequence (P30304 whole entry)": "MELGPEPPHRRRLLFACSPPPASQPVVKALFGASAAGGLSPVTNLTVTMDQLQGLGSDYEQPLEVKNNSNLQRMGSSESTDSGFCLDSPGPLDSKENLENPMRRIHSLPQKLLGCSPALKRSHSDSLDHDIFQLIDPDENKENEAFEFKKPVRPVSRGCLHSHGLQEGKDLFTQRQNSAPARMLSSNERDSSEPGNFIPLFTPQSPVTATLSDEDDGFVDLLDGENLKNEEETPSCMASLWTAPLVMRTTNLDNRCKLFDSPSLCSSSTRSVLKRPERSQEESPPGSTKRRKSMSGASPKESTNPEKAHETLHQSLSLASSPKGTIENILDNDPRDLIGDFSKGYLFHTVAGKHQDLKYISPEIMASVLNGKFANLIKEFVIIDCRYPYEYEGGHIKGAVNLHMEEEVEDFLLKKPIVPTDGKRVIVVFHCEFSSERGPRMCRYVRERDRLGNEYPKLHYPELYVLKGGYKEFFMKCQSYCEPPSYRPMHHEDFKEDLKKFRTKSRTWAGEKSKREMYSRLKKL", "assay": "Inhibition of CDC25A (unknown origin) expressed in Escherichia coli BL21(DE3) using DIFMUP as substrate preincubated for 20 mins followed by substrate addition measured after 20 mins by phosphatase assay", "how_it_was_run": "as §3"}, "[8]": {"tested_on": "MOLM-13", "assay": "Antiproliferative activity against human MOLM13 cells at 3 to 6 uM after 2 days by CellTiter-Glo assay", "assay_type": "functional, cell-based", "how_it_was_run": "as §1"}, "[9]": {"target": "Tyrosine-protein phosphatase non-receptor type 1 (Homo sapiens, UniProt P18031)", "sequence (P18031 whole entry)": "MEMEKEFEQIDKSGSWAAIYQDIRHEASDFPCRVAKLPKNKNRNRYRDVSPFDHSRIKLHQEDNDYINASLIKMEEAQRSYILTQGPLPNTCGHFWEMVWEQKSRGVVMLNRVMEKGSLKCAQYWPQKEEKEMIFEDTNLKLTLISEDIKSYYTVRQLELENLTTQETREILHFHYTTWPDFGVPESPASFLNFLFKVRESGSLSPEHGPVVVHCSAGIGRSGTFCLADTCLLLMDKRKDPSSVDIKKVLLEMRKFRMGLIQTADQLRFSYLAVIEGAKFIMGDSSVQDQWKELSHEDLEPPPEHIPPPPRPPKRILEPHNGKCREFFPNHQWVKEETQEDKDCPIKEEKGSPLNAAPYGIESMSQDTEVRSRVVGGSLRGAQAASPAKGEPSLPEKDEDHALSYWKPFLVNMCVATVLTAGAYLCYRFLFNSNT", "assay": "Inhibition of PTP1B (unknown origin) expressed in Escherichia coli BL21(DE3) using DIFMUP as substrate preincubated for 20 mins followed by substrate addition measured after 20 mins by phosphatase assay", "how_it_was_run": "as §3"}, "[10]": {"target": "T1, Tyrosine-protein phosphatase non-receptor type 11 (Homo sapiens) (UniProt Q06124)", "T1 sequence (whole entry)": "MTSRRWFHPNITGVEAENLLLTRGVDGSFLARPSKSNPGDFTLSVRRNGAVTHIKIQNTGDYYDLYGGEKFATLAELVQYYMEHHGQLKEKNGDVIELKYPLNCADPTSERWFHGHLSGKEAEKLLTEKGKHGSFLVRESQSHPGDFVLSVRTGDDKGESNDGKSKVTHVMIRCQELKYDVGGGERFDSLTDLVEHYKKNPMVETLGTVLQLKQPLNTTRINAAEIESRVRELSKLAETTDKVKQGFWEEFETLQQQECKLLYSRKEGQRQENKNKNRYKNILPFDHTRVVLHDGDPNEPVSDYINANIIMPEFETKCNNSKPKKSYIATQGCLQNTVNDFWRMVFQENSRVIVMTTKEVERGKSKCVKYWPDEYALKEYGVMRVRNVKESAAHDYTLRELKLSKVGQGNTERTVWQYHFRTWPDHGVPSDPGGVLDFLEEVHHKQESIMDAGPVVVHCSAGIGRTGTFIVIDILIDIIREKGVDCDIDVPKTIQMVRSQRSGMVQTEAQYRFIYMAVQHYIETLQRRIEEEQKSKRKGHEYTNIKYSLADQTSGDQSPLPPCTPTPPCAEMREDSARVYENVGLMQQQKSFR", "assay": "Allosteric inhibition of SHP2 in human NCI-H661 cells assessed as downregulation of phosphorylated ERK1/2 levels at 2.5 to 20 uM after 2 hrs by Western blot analysis", "assay_type": "cell-based", "how_it_was_run": "(§4)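 NCI-H661 cells in 6-well plates exposed to inhibitor 2 h at 37 °C. RIPA lysates separated by SDS-PAGE, transferred to PVDF, milk-blocked, probed overnight at 4 °C for pERK1/2, ERK1/2, pAKT and AKT. Repeated at least three times.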"}, "[11]": {"tested_on": "NCI-H1975", "assay": "Antiproliferative activity against human NCI-H1975 cells assessed as reduction in colony formation at 2.5 to 10 uM after 2 weeks by soft agar assay", "assay_type": "functional, cell-based", "how_it_was_run": "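NCI-H1975 cells at 10,000/well in 0.4% agarose over a 1% low-melt agarose base layer (6-well). Inhibitor at varying concentrations, replenished twice weekly. After 2 weeks, colonies stained with iodonitrotetrazolium chloride and counted; mean±s.d., n=3.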"}, "[12]": {"organism": "Homo sapiens", "assay": "Selectivity ratio of IC50 for VHR (unknown origin) expressed in Escherichia coli BL21(DE3) to IC50 for SHP2 E76A mutant (unknown origin) expressed in Escherichia coli BL21(DE3)", "how_it_was_run": "as §2"}, "[13]": {"assay": "Inhibition of SHP2 N58S mutant (unknown origin)", "set-up": "species or system Homo sapiens"}, "[14]": {"target": "T1, Tyrosine-protein phosphatase non-receptor type 11 (Homo sapiens)", "assay": "Allosteric inhibition of SHP2 PTP domain (unknown origin) expressed in Escherichia coli BL21(DE3) using DIFMUP as substrate preincubated for 20 mins followed by substrate addition measured after 20 mins by phosphatase assay", "how_it_was_run": "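His-tagged SHP2 constructs expressed in E. coli BL21(DE3) (0.5 mM IPTG, 5 h, 30 °C) and Ni-column purified. 1.5 nM enzyme preincubated 20 min at room temperature with compound in 0.1 M sodium acetate pH 5.0. DIFMUP then added, 20 min further, fluorescence at 358/455 nm. Eight 3-fold dilutions, duplicate wells, IC50 from at least three independent experiments.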"}, "[15]": {"assay": "Oral bioavailability in nu/nu mouse at 10 mg/kg measured up to 24 hrs postdose by LC/MS/MS analysis", "assay_type": "ADME, organism-based", "conditions": "in vivo", "how_it_was_run": "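Female nu/nu nude mice dosed IV via tail vein at 5 mg/kg or orally at 10 mg/kg. Blood sampled at 0.083, 0.25, 0.5, 1, 2, 4, 8 and 24 h post-dose (orbital sinus, terminal cardiac puncture; EDTA-2K). Plasma separated at 4 °C, precipitated with acetonitrile containing internal standard, quantified by LC/MS/MS.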"}, "[16]": {"tested_on": "NCI-H1975", "assay": "Antiproliferative activity against human NCI-H1975 cells at 3 to 6 uM after 2 days by CellTiter-Glo assay", "assay_type": "functional, cell-based", "how_it_was_run": "as §1"}, "[17]": {"target": "T1, Tyrosine-protein phosphatase non-receptor type 11 (Homo sapiens)", "assay": "Allosteric inhibition of SHP2 in human NCI-H661 cells assessed as downregulation of phosphorylated AKT levels at 2.5 to 20 uM after 2 hrs by Western blot analysis", "assay_type": "cell-based", "how_it_was_run": "as §4"}},
  "note": "Calls of active or inactive are those of the source. The calls are words filed in the database; no cut-off is given here.",
  "data": [
    {"smiles": "CC1(N)CCN(c2nc(-c3ccc4cc(Br)ccc4c3)cs2)CC1", "values": [
      {"measurement": "Activity", "setting": "[1]", "value": "inactive"},
      {"measurement": "Activity", "setting": "[2]", "value": "Active"},
      {"measurement": "Ratio IC50", "setting": "[3]", "value": "> 30"},
      {"measurement": "IC50", "setting": "[4]", "value": "> 100", "unit": "µM"},
      {"measurement": "Activity", "setting": "[5]", "value": "Active"},
      {"measurement": "Activity", "setting": "[6]", "value": "Active"},
      {"measurement": "IC50", "setting": "[7]", "value": 27.5, "unit": "µM"},
      {"measurement": "Activity", "setting": "[8]", "value": "Active"},
      {"measurement": "IC50", "setting": "[9]", "value": 31.2, "unit": "µM"},
      {"measurement": "inhibition", "setting": "[10]", "value": "Active"},
      {"measurement": "Activity", "setting": "[11]", "value": "Active"},
      {"measurement": "Ratio IC50", "setting": "[12]", "value": "> 30"},
      {"measurement": "IC50", "setting": "[13]", "value": 1200, "unit": "nM"},
      {"measurement": "inhibition", "setting": "[14]", "value": "inactive"},
      {"measurement": "bioavailability", "setting": "[15]", "value": 67, "unit": "%"},
      {"measurement": "Activity", "setting": "[16]", "value": "Active"},
      {"measurement": "inhibition", "setting": "[17]", "value": "Active"}
    ]}
  ]
}
